Results on three molecules are retold here after ChEMBL document CHEMBL1128502, “Aziridine analogs of [[trans-(epoxysuccinyl)-L-leucyl]amino]-4-guanidinobutane (E-64) as inhibitors of cysteine proteases” (J Med Chem, 1995).

For assay [1], the target named is T1, Papain (Carica papaya) (UniProt P00784).
T1 sequence (whole entry): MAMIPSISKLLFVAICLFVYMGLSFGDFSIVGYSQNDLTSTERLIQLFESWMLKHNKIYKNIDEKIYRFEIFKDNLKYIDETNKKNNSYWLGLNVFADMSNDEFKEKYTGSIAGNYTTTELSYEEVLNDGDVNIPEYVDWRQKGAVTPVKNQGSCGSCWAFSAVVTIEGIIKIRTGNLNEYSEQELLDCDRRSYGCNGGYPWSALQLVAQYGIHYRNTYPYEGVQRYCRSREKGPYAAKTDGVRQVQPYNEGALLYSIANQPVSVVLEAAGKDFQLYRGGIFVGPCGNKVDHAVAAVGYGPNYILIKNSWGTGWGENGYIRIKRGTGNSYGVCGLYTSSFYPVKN
In words: Second order rate constant for the inactivation of papain at pH 6.5 was reported. The gist of the method: (§1)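 Inactivation of cysteine protease was followed at 25 °C in 50 mM buffer with 0.2 M NaCl, 5 mM EDTA, 1 mM DTT and 10% acetonitrile. Buffers were citrate for pH 3.0–5.7, phosphate for pH 5.7–7.9 and borate for pH 7.9–9.0. The second-order constant kinac/Ki was obtained by the Tian and Tsou method.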

Assay [2] addresses Procathepsin L (Homo sapiens) (UniProt P07711). In words: Second order rate constant for the inactivation of cathepsin L at pH 6.5 was reported. A digest of the protocol:
as §1

The target of assay [3] is T1, Papain (Carica papaya). In words: Second order rate constant for the inactivation of papain at pH 6.5 was reported; No time dependent inhibition observed. The gist of the method:
as §1

In assay [4] the target is Cathepsin B (Rattus norvegicus) (UniProt P00787). In words: Second order rate constant for the inactivation of cathepsin B at pH 6.0 was reported.
Chain of Cathepsin B (Rattus norvegicus) (P00787 80-333 limits assumed): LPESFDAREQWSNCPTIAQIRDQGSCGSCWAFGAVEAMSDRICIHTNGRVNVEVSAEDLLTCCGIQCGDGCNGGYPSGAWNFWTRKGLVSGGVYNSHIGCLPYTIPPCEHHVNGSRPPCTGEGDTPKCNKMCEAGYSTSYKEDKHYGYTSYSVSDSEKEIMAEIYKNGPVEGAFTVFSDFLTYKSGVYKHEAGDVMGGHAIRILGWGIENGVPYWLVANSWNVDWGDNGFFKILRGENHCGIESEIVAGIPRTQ
The target is the same in assay [5]. In words: Second order rate constant for the inactivation of cathepsin B at pH 6.0 was reported; No time dependent inhibition observed. A digest of the protocol:
as §1

Assay [6] has as its target Procathepsin L (Homo sapiens) (UniProt P07711). In words: Second order rate constant for the inactivation of cathepsin L at pH 5.5 was reported. A digest of the protocol: as §1

Chain of Procathepsin L (Homo sapiens) (P07711 114-333 limits assumed): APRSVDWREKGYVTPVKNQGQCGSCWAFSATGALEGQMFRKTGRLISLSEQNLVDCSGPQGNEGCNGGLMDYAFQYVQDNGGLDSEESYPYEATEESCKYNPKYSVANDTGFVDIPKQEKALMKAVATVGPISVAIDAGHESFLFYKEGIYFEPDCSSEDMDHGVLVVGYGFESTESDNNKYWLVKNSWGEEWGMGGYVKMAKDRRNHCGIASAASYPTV

For the molecule `CC(C)CNC(=O)[C@H]1N[C@H]1C(=O)O`, at Papain (Carica papaya) [1], the K inact/Ki amounted to 9.4 M⁻¹ s⁻¹.

With `CC(C)CNC(=O)[C@@H]1N[C@H]1C(=O)N[C@@H](CC(C)C)C(=O)N1CCC[C@H]1C(=O)O`, the results for the K inact/Ki (in assay [2]; at Papain (Carica papaya) [3]; in assay [4]) were 50 M⁻¹ s⁻¹, “No inhibition” and 13 M⁻¹ s⁻¹, respectively.

As for `CC(C)CNC(=O)[C@@H]1N[C@@H]1C(=O)N[C@@H](CC(C)C)C(=O)N1CCC[C@H]1C(=O)O`, the results for the K inact/Ki (on Papain (Carica papaya) [1]; in assay [5]; in assay [6]) were 1.8 M⁻¹ s⁻¹, “No inhibition” and 6.7 M⁻¹ s⁻¹, respectively.
